Active and inactive are the calls of the source. The calls are words filed in the database; no cut-off is given here.
Experiments:
HUVEC [1] = test: Antiproliferative activity against HUVEC assessed as inhibition of VEGF induced cell proliferation after 72 hrs by MTS assay; assay type: functional; conditions: Homo sapiens
Outline: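 HUVECs were seeded at 3,000 cells/well, attached overnight, then treated with varying drug concentrations. Metabolic activity was read with MTS/PMS after 72 h. GI50 is the mean ± SEM of at least two separate experiments run in triplicate.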

[2] = Inhibition of hedgehog pathway in mouse C3H10T1/2 cells assessed as Gli1 mRNA expression at 1 uM after 24 hrs by qPCR method; assay type: cell-based; design: scale not given: the % may be the effect or the level left; conditions: C3H 10T1/2
Outline: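 C3H10T1/2 mouse embryonic fibroblasts were stimulated with recombinant mouse Sonic Hedgehog (C25II) and co-treated with compound at 1 μM for 24 h. Endogenous Gli1 mRNA was measured by qPCR and expressed as % of the Hh-ligand-only control (100%).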

[3] = Inhibition of hedgehog pathway in mouse C3H10T1/2 cells assessed as downregulation of Gli1 mRNA expression after 24 hrs by qPCR method; assay type: cell-based; conditions: C3H 10T1/2, 24 h
Outline: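 Hh-ligand-stimulated C3H10T1/2 cells (recombinant mouse Sonic Hedgehog C25II) were exposed to a concentration series of compound for 24 h. Gli1 mRNA was read by qPCR. IC50 is the mean ± SEM of at least two separate experiments in triplicate.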

[4] = Inhibition of hedgehog pathway in mouse ASZ cells assessed as downregulation of Gli1 mRNA expression after 48 hrs by qPCR method; assay type: cell-based
Outline: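 ASZ murine BCC cells, whose Hh signaling is constitutively active through a heterozygous PTCH1 mutation, got no added agonist. They were treated with a concentration series for 48 h and Gli1 mRNA was quantified by qPCR. IC50 is the mean ± SEM of at least two separate experiments in triplicate.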

HUVEC [5] = test: Antiangiogenic activity against HUVEC assessed as inhibition of total tube junctions at 10 uM after 16 hrs by inverted microscopy; assay type: functional; conditions: Homo sapiens
Outline: (§1)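 HUVECs in M199 with 1% FBS and penicillin/streptomycin, 50,000 cells per well, on Matrigel diluted 1:1 with DMEM and set at 37°C. Cells attached for 20-30 min, then got DMSO, suramin (10 uM) or drug at 10, 1 or 0.1 μM for 16 h. Eight phase-contrast fields per well were imaged. Total tube length and junctions were scored relative to DMSO (100%). Each assay was repeated at least three times.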

HUVEC [6] = test: Antiangiogenic activity against HUVEC assessed as inhibition of total tube length at 10 uM after 16 hrs by inverted microscopy; assay type: functional; conditions: Homo sapiens; outline: as §1
[7] = Inhibition of hedgehog pathway in mouse MERP MB cells assessed as downregulation of Gli1 mRNA expression after 48 hrs by qPCR method; assay type: cell-based
Outline: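 Primary medulloblastoma cells from Math1-Cre-ER;Ptc fl/fl mice were incubated with compound for 48 h. Gli1 mRNA was measured by qPCR. IC50 is the mean ± SEM of two separate experiments.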

[8] = Antiproliferative activity against mouse MERP MB cells assessed as cell growth inhibition using methyl-[3H]thymidine after 48 hrs by liquid scintillation spectrophotometry; assay type: functional; conditions: Medulloblastoma cell
Outline: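 Primary MB cells isolated from Math1-Cre-ER;Ptc fl/fl (MERP) mouse tumours were cultured in vitro and exposed to compound for 48 h to measure proliferation. GI50 is the mean ± SEM of at least two separate experiments in triplicate.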

HUVEC [9] = test: Antiangiogenic activity against HUVEC assessed as inhibition of total tube length at 1 uM after 16 hrs by inverted microscopy; assay type: functional, cell-based; conditions: Homo sapiens; outline: as §1
HUVEC [10] = test: Antiangiogenic activity against HUVEC assessed as inhibition of total tube junctions at 1 uM after 16 hrs by inverted microscopy; assay type: functional, cell-based; conditions: Homo sapiens; outline: as §1
Cytochrome P450 3A4 = Cytochrome P450 3A4 (Homo sapiens, UniProt P08684); test: Inhibition of CYP3A4 in human liver microsomes using testosterone as substrate after 10 mins by LC/MS/MS analysis; assay type: ADME
HUVEC [11] = test: Antiproliferative activity against HUVEC assessed as inhibition of VEGF induced cell proliferation using methyl-[3H]thymidine after 36 hrs; assay type: functional, cell-based; conditions: Homo sapiens
[12] = Inhibition of hedgehog pathway in mouse Shh-Light2 cells after 46 hrs by luciferase reporter gene assay; assay type: cell-based; conditions: Shh Light2, 46 h

Cytochrome P450 3A4, sequence (P08684 whole entry): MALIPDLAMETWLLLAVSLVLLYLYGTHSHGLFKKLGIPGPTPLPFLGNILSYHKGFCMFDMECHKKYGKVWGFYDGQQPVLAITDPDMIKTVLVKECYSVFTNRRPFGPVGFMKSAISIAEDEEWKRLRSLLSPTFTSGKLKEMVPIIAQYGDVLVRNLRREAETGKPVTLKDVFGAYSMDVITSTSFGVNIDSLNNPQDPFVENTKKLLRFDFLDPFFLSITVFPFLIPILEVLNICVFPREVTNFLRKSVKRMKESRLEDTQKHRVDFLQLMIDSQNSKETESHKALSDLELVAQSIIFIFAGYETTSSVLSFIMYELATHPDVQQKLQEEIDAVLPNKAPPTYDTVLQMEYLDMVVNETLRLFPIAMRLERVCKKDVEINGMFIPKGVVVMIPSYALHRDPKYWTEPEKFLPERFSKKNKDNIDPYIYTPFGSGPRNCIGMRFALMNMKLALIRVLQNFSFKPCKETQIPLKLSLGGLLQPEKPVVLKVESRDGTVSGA

IC50 [3] | IC50 [4] | SMILES | GI50 (HUVEC [1]) | Activity [2] | other results
 |  | CCC(C)n1ncn(-c2ccc(N3CCN(c4ccc(OCC5COC(C)(Cn6cncn6)O5)cc4)CC3)cc2)c1=O (stereo not given) | 18.4 µM | 61.4% | 
0.043 µM | 0.12 µM | O=c1[nH]ncn1-c1ccc(N2CCN(c3ccc(OCC4COC(Cn5cncn5)(c5ccc(Cl)cc5Cl)O4)cc3)CC2)cc1 (stereo not given) | 5.8 µM | 1.1% | 
 |  | CCC(C)n1ncn(-c2ccc(N3CCN(c4ccc(O)cc4)CC3)cc2)c1=O (stereo not given) | > 100 µM | 45.7% | 
0.16 µM | 0.14 µM | CC[C@H](C)n1ncn(-c2ccc(N3CCN(c4ccc(OCC5COC(Cn6cncn6)(c6ccc(Cl)cc6Cl)O5)cc4)CC3)cc2)c1=O (stereo not given in full) | 2.5 µM | 6.9% | 
6.6 µM | 2.8 µM | CC[C@@H](C)n1ncn(-c2ccc(N3CCN(c4ccc(OC[C@H]5CO[C@@](C)(c6ccc(Cl)cc6Cl)O5)cc4)CC3)cc2)c1=O | 65 µM |  | 
0.14 µM | 0.16 µM | CC[C@@H](C)n1ncn(-c2ccc(N3CCN(c4ccc(OCC5COC(Cn6cncn6)(c6ccc(Cl)cc6Cl)O5)cc4)CC3)cc2)c1=O (stereo not given in full) | 1.7 µM | 3% | 
 |  | Cc1ccc(C(=O)Nc2ccc(S(=O)(=O)O)c3cc(S(=O)(=O)O)cc(S(=O)(=O)O)c23)cc1NC(=O)c1cccc(NC(=O)Nc2cccc(C(=O)Nc3cc(C(=O)Nc4ccc(S(=O)(=O)O)c5cc(S(=O)(=O)O)cc(S(=O)(=O)O)c45)ccc3C)c2)c1 [SURAMIN] |  |  | inhibition at 10 µM (HUVEC [5]): 57.6%; inhibition at 10 µM (HUVEC [6]): 51.9%
1.85 µM | 0.15 µM | CC[C@H](C)n1ncn(-c2ccc(N3CCN(c4ccc(OC[C@@H]5CO[C@](C)(c6ccc(Cl)cc6Cl)O5)cc4)CC3)cc2)c1=O | 2.5 µM |  | IC50 [7]: 0.26 µM; GI50 [8]: 0.39 µM
0.13 µM | 0.09 µM | O=[N+]([O-])c1ccc(N2CCN(c3ccc(OCC4COC(Cn5cncn5)(c5ccc(Cl)cc5Cl)O4)cc3)CC2)cc1 (stereo not given) | 8.4 µM | 1.5% | 
1.1 µM | 2.5 µM | CC[C@H](C)n1ncn(-c2ccc(N3CCN(c4ccc(OC[C@H]5CO[C@](C)(c6ccc(Cl)cc6Cl)O5)cc4)CC3)cc2)c1=O | 7.7 µM |  | 
> 10 µM | 0.2 µM | CCCn1ncn(-c2ccc(N3CCN(c4ccc(OC[C@H]5CO[C@](C)(c6ccc(Cl)cc6Cl)O5)cc4)CC3)cc2)c1=O | 84.1 µM |  | GI50 [8]: 22.4 µM
0.42 µM | 0.45 µM | CCC(C)n1ncn(-c2ccc(N3CCN(c4ccc(OCC5COC(Cn6cncn6)(c6ccccc6)O5)cc4)CC3)cc2)c1=O (stereo not given) | 8.3 µM | 13.1% | 
0.091 µM | 0.077 µM | CCC(C)n1ncn(-c2ccc(N3CCN(c4ccc(OC[C@@H]5CO[C@@](C)(c6ccc(Cl)cc6Cl)O5)cc4)CC3)cc2)c1=O (stereo not given in full) | 3.32 µM |  | GI50 [8]: 2 µM
0.54 µM | 0.13 µM | CC[C@@H](C)n1ncn(-c2ccc(N3CCN(c4ccc(OC[C@H]5CO[C@](C)(c6ccc(Cl)cc6Cl)O5)cc4)CC3)cc2)c1=O | 12.1 µM |  | inhibition (HUVEC [5]): inactive; inhibition (HUVEC [6]): inactive
> 10 µM | 0.54 µM | CCCn1ncn(-c2ccc(N3CCN(c4ccc(OC[C@H]5CO[C@@](C)(c6ccc(Cl)cc6Cl)O5)cc4)CC3)cc2)c1=O | 24.9 µM |  | 
0.19 µM | 0.022 µM | CC[C@@H](C)n1ncn(-c2ccc(N3CCN(c4ccc(OC[C@@H]5CO[C@@](C)(c6ccc(Cl)cc6Cl)O5)cc4)CC3)cc2)c1=O | 53.2 µM |  | IC50 [7]: 0.19 µM; GI50 [8]: 0.6 µM
 |  | CCCn1ncn(-c2ccc(N3CCN(c4ccc(OCC5COC(Cn6cncn6)(c6ccc(Cl)cc6Cl)O5)cc4)CC3)cc2)c1=O (stereo not given) | 4.7 µM | 58.5% | 
0.47 µM | 0.38 µM | CC[C@H](C)n1ncn(-c2ccc(N3CCN(c4ccc(OC[C@@H]5CO[C@@](C)(c6ccc(Cl)cc6Cl)O5)cc4)CC3)cc2)c1=O | 18.3 µM |  | 
0.85 µM | 0.071 µM | CCC(C)n1ncn(-c2ccc(N3CCN(c4ccc(OC[C@H]5CO[C@@](C)(c6ccc(Cl)cc6Cl)O5)cc4)CC3)cc2)c1=O (relative stereo) | 3.69 µM |  | GI50 [8]: 2.9 µM
2.4 µM | 0.024 µM | CC[C@@H](C)n1ncn(-c2ccc(N3CCN(c4ccc(OC[C@@H]5CO[C@](C)(c6ccc(Cl)cc6Cl)O5)cc4)CC3)cc2)c1=O | 12.8 µM |  | inhibition (HUVEC [5]): inactive; inhibition (HUVEC [6]): inactive; IC50 [7]: 0.29 µM; GI50 [8]: 1 µM
 |  | CCC(C)n1ncn(-c2ccc(N3CCN(c4ccc(OCC5COC(C)(C)O5)cc4)CC3)cc2)c1=O (stereo not given) | > 100 µM | 71.4% | 
0.063 µM | 0.14 µM | CCC(C)n1ncn(-c2ccc(N3CCN(c4ccc(OCC5COC(Cn6cncn6)(c6ccc(Cl)cc6Cl)O5)cc4)CC3)cc2)c1=O (stereo not given) [ITRACONAZOLE] | 0.4 µM | 1.7% | IC50 (HUVEC [11]): 0.16 µM; inhibition (HUVEC [9]): Active; inhibition (HUVEC [10]): Active; IC50 [7]: 0.39 µM; GI50 [8]: 0.44 µM; IC50 [12]: 0.69 µM
4.1 µM | 1.3 µM | CCCn1ncn(-c2ccc(N3CCN(c4ccc(OC[C@@H]5CO[C@@](C)(c6ccc(Cl)cc6Cl)O5)cc4)CC3)cc2)c1=O | 26.5 µM |  | 
> 10 µM | 0.55 µM | CC[C@H](C)n1ncn(-c2ccc(N3CCN(c4ccc(OC[C@H]5CO[C@@](C)(c6ccc(Cl)cc6Cl)O5)cc4)CC3)cc2)c1=O | 78.3 µM |  | 
> 10 µM | 1.4 µM | CCCn1ncn(-c2ccc(N3CCN(c4ccc(OC[C@@H]5CO[C@](C)(c6ccc(Cl)cc6Cl)O5)cc4)CC3)cc2)c1=O | 49.9 µM |  | 
0.16 µM | 0.12 µM | Nc1ccc(N2CCN(c3ccc(OCC4COC(Cn5cncn5)(c5ccc(Cl)cc5Cl)O4)cc3)CC2)cc1 (stereo not given) | 42.7 µM | 6.1% | GI50 [8]: 0.9 µM

SMILES | IC50 [3] | IC50 [4] | GI50 (HUVEC [1]) | Activity [2] | other results
CC[C@@H]([C@H](C)O)n1ncn(-c2ccc(N3CCN(c4ccc(OC[C@@H]5CO[C@@](Cn6cncn6)(c6ccc(F)cc6F)C5)cc4)CC3)cc2)c1=O [POSACONAZOLE] | 0.14 µM | 0.54 µM | 1.6 µM |  | 
CCC(C)n1ncn(-c2ccc(N3CCN(c4ccc(OCC5COC(C)(c6ccc(Cl)cc6Cl)O5)cc4)CC3)cc2)c1=O (stereo not given) | 0.14 µM | 0.17 µM | 23.8 µM | 17.8% | inhibition (HUVEC [9]): Active; inhibition (HUVEC [10]): Active; IC50 (Cytochrome P450 3A4): > 10 µM
